Laboratory results reported in paper PMC10329955 (Advances in Therapy, 2023).
Entries after “also recorded” stand apart in the source; their conditions may differ.

Key:
[1] = Tirzepatide plasma pharmacokinetics after multiple SC doses; assay type: in vivo, human; conditions: Chinese patients with T2D, QW SC 2.5–15.0 mg
Summary of the method: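 Plasma test compound concentrations were measured after once-weekly SC doses escalated from 2.5 mg by 2.5 mg every 4 weeks, to 10.0 mg or 15.0 mg. Cmax, AUC, Tmax and T½ were derived. T½ was calculated over periods both shorter and longer than the resulting T½. Patients with ≥1 dose and evaluable data were analysed.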

[2] = global and Japanese patient populations, single and multiple doses; cited from earlier work
[3] = tested on: Chinese patients with type 2 diabetes; experiment: Immunogenicity: anti-drug antibodies; assay type: in vivo, human
Summary of the method: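 Randomised 5:1, double-blind, placebo-controlled. Test compound or placebo given once weekly SC, starting at 2.5 mg and rising 2.5 mg every 4 weeks to 10.0 or 15.0 mg. Frequency and percentage of patients with pre-existing and treatment-emergent ADAs were recorded. Treatment-induced meant a titer twofold/1-dilution above the minimum required dilution with no baseline ADA. Treatment-boosted meant a fourfold/2-dilution titer rise over a positive baseline.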

[4] = tested on: Chinese patients with type 2 diabetes; experiment: Pharmacodynamics: change from baseline in HbA1c, FPG, 7-point SMBG, meal intake; assay type: in vivo, human; conditions: both tirzepatide groups; not apparent in placebo
[5] = tested on: Chinese patients with type 2 diabetes; experiment: Safety and tolerability; assay type: in vivo, human; conditions: during the study
Summary of the method: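 Adults aged 20–70 with T2D and BMI ≥ 23.0 kg/m2 received once-weekly SC test compound or placebo, followed by 4 weeks of follow-up. AEs were recorded on an electronic CRF with investigator-assessed relatedness. TEAEs were events arising or worsening after treatment start. Also collected: laboratory values, vital signs, ECG, injection-site reactions and hypoglycaemia (glucose ≤ 70.0 mg/dL, graded per International Hypoglycaemia Study Group). All enrolled patients were included.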

[6] = all 20 patients treated with tirzepatide, treatment-induced

CC[C@H](C)[C@H](NC(=O)[C@H](CC(C)C)NC(=O)[C@H](Cc1c[nH]c2ccccc12)NC(=O)[C@H](CCC(N)=O)NC(=O)[C@@H](NC(=O)[C@H](Cc1ccccc1)NC(=O)[C@H](C)NC(=O)[C@H](CCCCNC(=O)COCCOCCNC(=O)COCCOCCNC(=O)CC[C@H](NC(=O)CCCCCCCCCCCCCCCCCCC(=O)O)C(=O)O)NC(=O)[C@H](CCC(N)=O)NC(=O)[C@H](C)NC(=O)[C@@H](NC(=O)[C@H](CCCCN)NC(=O)[C@H](CC(=O)O)NC(=O)[C@H](CC(C)C)NC(=O)C(C)(C)NC(=O)[C@@H](NC(=O)[C@H](CO)NC(=O)[C@H](Cc1ccc(O)cc1)NC(=O)[C@H](CC(=O)O)NC(=O)[C@H](CO)NC(=O)[C@@H](NC(=O)[C@H](Cc1ccccc1)NC(=O)[C@@H](NC(=O)CNC(=O)[C@H](CCC(=O)O)NC(=O)C(C)(C)NC(=O)[C@@H](N)Cc1ccc(O)cc1)[C@@H](C)O)[C@@H](C)O)[C@@H](C)CC)[C@@H](C)CC)C(C)C)C(=O)N[C@@H](C)C(=O)NCC(=O)NCC(=O)N1CCC[C@H]1C(=O)N[C@@H](CO)C(=O)N[C@@H](CO)C(=O)NCC(=O)N[C@@H](C)C(=O)N1CCC[C@H]1C(=O)N1CCC[C@H]1C(=O)N1CCC[C@H]1C(=O)N[C@@H](CO)C(N)=O [Tirzepatide, tirzepatide]
T½, range of values across weeks and cohorts [1]: 124 to 145 h | median Tmax range [2]: 24 to 48 h | ADA-positive patients post-baseline, number ([3]; 2.5–10.0 mg group): five | ADA-positive patients post-baseline, number ([3]; 2.5–15.0 mg group): three | ADA-positive patients post-baseline, number [3, 6]: Eight | ADA-positive patients post-baseline, percentage [3, 6]: 40% | ADAs at baseline ([3]; baseline): No ADAs were detected | impact of ADA-positive status on safety, PK and PD ([3]; in vivo): no apparent impact | meal intake between baseline and end of study [4]: trend towards a decrease | deaths or SAEs in patients receiving tirzepatide ([5]; both tirzepatide groups): no serious adverse events reported; also recorded: No deaths or SAEs occurred | changes in vital signs measurements [5]: No clinically meaningful changes
